# Screens: PubChem BioAssay, several laboratories
# TLR9-MyD88 block = blocks human TLR9 binding to MyD88. 0.21% of 340,000 active. inhibition, % at 4.98 µM. CHO BLA complementation TLR9-MyD88, CCF4 FRET ratio. Q9NR96+Q99836;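 active = inhibition above the mean over all tested compounds plus 3 SD, cut at about 21% in these data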;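 note: 0% = DMSO only wells and 100% = clavulanate BLA inhibitor control wells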
# Target sequence (Q99836 whole entry, looked up): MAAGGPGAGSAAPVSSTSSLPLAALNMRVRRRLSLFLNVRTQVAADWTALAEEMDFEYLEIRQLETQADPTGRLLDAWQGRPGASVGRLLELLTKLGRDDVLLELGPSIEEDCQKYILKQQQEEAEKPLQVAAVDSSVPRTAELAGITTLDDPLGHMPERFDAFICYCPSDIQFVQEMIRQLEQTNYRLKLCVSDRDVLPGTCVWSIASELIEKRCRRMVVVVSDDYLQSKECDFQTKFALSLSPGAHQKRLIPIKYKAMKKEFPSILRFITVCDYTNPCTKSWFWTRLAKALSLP
# Target sequence (Q9NR96 whole entry, looked up): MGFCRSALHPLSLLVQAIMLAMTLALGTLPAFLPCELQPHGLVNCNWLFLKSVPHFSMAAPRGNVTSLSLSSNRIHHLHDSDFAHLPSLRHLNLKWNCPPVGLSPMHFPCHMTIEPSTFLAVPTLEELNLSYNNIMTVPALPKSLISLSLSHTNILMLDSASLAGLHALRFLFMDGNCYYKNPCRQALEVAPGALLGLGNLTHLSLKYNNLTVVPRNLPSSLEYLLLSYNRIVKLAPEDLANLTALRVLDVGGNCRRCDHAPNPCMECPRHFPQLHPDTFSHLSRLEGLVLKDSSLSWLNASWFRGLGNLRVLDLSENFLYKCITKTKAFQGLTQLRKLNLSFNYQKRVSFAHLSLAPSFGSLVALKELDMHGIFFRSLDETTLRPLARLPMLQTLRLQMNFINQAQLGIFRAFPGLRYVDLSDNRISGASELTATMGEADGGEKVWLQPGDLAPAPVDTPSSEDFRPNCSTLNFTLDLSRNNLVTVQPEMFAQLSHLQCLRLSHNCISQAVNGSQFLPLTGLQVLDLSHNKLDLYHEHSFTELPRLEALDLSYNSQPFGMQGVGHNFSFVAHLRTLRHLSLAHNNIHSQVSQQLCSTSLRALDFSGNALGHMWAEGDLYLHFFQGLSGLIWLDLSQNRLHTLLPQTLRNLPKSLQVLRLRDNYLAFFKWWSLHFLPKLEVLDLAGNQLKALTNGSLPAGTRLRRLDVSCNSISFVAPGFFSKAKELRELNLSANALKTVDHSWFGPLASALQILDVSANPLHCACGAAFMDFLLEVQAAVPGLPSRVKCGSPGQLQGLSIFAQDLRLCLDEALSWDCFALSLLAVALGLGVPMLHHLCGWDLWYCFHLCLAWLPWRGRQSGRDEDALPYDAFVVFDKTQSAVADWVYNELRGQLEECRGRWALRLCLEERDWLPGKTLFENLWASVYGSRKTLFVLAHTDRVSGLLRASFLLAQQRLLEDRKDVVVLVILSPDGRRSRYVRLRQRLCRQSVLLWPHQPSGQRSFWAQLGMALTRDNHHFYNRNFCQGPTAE
# SR-BI uptake up = enhances SR-BI lipid uptake from DiI-HDL | 0.096% of 320,000 active | CHO ldlA[mSR-BI] cells, DiI-HDL uptake fluorescence, 3 h; 100 = double the neutral-control signal | activation, % at 12.5 µM;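 active = mean replicate activation of at least 60% and every replicate at or above 60%; inconclusive = mean or all-replicate condition met, but not both; inactive = mean below 60% and not all replicates reaching 60%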;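 note: 0% = median plate neutral-control signal and 100% = twice that signal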
#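 Material: SR-BI-overexpressing, LDLR-lacking CHO cells; schedule: compound exposure 3 h, 37 °C; reagent: DiI-labelled HDL at 10 µg/mL final; technique: bottom-read fluorescence, 550/595 nm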
# Hep lipid drop = hepatic lipid droplet formation modulation; 0.4% of 240,000 active; AML12 mouse hepatocytes, oleate lipid droplets, BODIPY imaging; inhibition, % at 6.5 µM;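 active = lipid droplet intensity inhibited by at least 50%, with more than 500 cells counted; inconclusive = wells with under 300 cells, treated as cytotoxic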
#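 Technique: fluorescence imaging, 20x objective, two fields per well / Assay system: AML12 hepatocytes (mouse) / Measure: % inhibition of lipid droplet signal / Doses: 6.5 µM single-point dosing / Incubation: overnight exposure / Reagent: 100 µM oleic acid challenge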
# SR-BI DiI inh = inhibitors of mouse SR-BI mediated HDL lipid uptake. Q61009. inhibition, % at 12.5 µM. AID 488896. 0.96% of 320,000 active. ldlA[mSR-BI] CHO cells, DiI-HDL uptake fluorescence, 3 h;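 active = mean replicate inhibition of at least 70% and a set share of replicates each scoring 70 or more; inconclusive = meets just one of the two criteria; inactive = fails both criteria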;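 note: 0% = median of neutral control wells and 100% = median of positive control wells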
# TLR4 MyD88 comp = TLR4-MyD88 interaction inhibition in cells. HeLa CL3-4 TLR4/MyD88 BLA complementation, FRET ratio. inhibition, % at 8.4 µM. 0.18% of 200,000 active. AID 861; in the data active = inhibition above about 25%;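 note: 0% = vehicle and 100% = reference inhibitor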
# NOD2-RIPK2 inh = inhibitors of human NOD2-RIPK2 interaction; O43353; CHO BLA complementation NOD2-RIPK2, CCF4 ratio; inhibition, % at 4.98 µM; 0.38% of 360,000 active; AID 624267; in the data active = inhibition above about 21%;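 note: 0% = vehicle only and 100% = reference blocker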
# * = called active by the depositor; ? = inconclusive; . = no result shown. Hits are enriched below; roughly 1.6% of the tested compounds scored in any of these assays.
SMILES,TLR9-MyD88 block,SR-BI uptake up,Hep lipid drop,SR-BI DiI inh,TLR4 MyD88 comp,NOD2-RIPK2 inh
Cc1cc(Br)ccc1-n1[nH]c(C)c(C=Nc2cccc3nsnc23)c1=O,7.5,-77.1,12.6,77.1*,-5.2,-3.8
Cc1cccc(C(=O)OCC(=O)NCc2cccs2)c1,-6.8,-13.8,13.8,13.8,8.3,-3.0
Cc1cccc(C)c1OCC(=O)Nc1oc(-c2ccccc2)c(-c2ccccc2)c1C#N,2.3,-81.6,.,81.6*,-8.8,-4.6
COc1cc(/C=N/NC(=O)CC#N)ccc1Oc1nc(Cl)ncc1F,-10.0,-82.0,7.4,82.0*,.,-3.6
CCc1nnc2sc(-c3ccc(NC(=O)CSc4ccc(Cl)cc4)cc3)nn12,-16.2,.,.,77.1*,-0.8,-11.2
Cc1cccc(OCC(=O)N2CCN(c3nnc(-c4ccccc4)c4ccccc34)CC2)c1,-12.2,-79.8,0.7,79.8*,.,1.3
CCOc1ccc(NC(=O)CCNC(=O)C2CCN(S(=O)(=O)c3ccccc3)CC2)cc1,1.1,3.0,3.7,-3.0,.,-3.7
Cc1cc(Cl)ccc1OCCCC(=O)NNC(=O)c1ccccc1O,-3.0,-108.8,.,108.8*,.,-8.1
CCc1ccc(OCC(=O)N/N=C(\C)c2ccccc2OC(F)F)cc1,-16.0,-0.9,8.1,0.9,-9.7,-1.9
COc1ccc(OCC(=O)N2CCN(c3nnc(-c4ccc(C)cc4)c4ccccc34)CC2)cc1,-2.3,-76.7,24.1,76.7*,.,-14.9
CCOC(=O)c1c(NC(=O)COC(=O)CCCOc2ccc(OC)cc2)sc(C(=O)N(C)C)c1C,-10.7,5.6,.,-5.6,.,-6.5
O=C(Nc1ccccc1)c1cccc(NC(=O)c2ccco2)c1,-1.8,-13.5,.,13.5,.,-0.5
COc1ccc(C2CC(c3cccc(Cl)c3)=NN2c2ccc(S(N)(=O)=O)cc2)cc1 (stereo unspecified),-101.3,-76.8,.,76.8*,.,-40.6
COc1ccc2cc(C(c3nnnn3C3CCCCC3)N3CCCCCC3)c3nnnn3c2c1 (stereo unspecified),3.0,-80.3,.,80.3*,-0.1,-2.0
CC(=O)C1=C(C)NC(SCC(=O)c2cc(Cl)ccc2Cl)=C(C#N)C1c1ccco1 (stereo unspecified),0.7,-22.1,.,22.1,-1.4,21.3*
C=CCN1C(=O)C(CC(=O)Nc2ccccc2)SC1=Nc1ccc(S(N)(=O)=O)cc1 (stereo unspecified),5.0,-13.3,.,13.3,5.1,5.4
Cc1cc(C)c(S(=O)(=O)N2CCN(C(=O)c3c(C)nn(-c4ccccc4)c3Cl)CC2)c(C)c1,3.6,-77.6,.,77.6*,.,2.5
CCN(CC)S(=O)(=O)c1cc(NC(=O)NCCCl)ccc1C,-7.5,.,1.0,.,.,-8.5
COc1ccc(-c2c(-c3cc(OC)cc(OC)c3)n(C)c3ccc(-c4ccc5cc[nH]c5c4)cc23)cc1,7.0,-85.1,.,85.1*,.,2.9
Cc1ccc(NC(=O)COc2coc(CN3CCc4ccccc43)cc2=O)cc1Cl,-8.6,-13.6,.,13.6,.,-6.7
O=C(N/N=C/c1cc(Cl)ccc1O)c1ccc(Br)cc1,-10.0,-134.8,11.6,134.9*,2.0,2.9
C=CCNC(=O)/C(=C/c1cccc([N+](=O)[O-])c1)NC(=O)c1ccccc1,0.1,5.7,1.1,-5.7,-2.8,-8.6
COc1ccc(CCNC(=S)N2CCN(S(=O)(=O)c3ccc(C)cc3)CC2)cc1,-3.2,-0.8,.,0.8,.,0.2
CCN(CC)C(=O)C1=C(C)Nc2nnnn2C1c1cccnc1 (stereo unspecified),-10.2,24.2,14.3,-24.2,6.4,-4.5
Cc1ncsc1C(=O)N1N=C2/C(=C/c3ccccc3)CCCC2C1c1ccccc1 (stereo unspecified),-5.0,-12.9,.,12.9,-10.0,3.0
SMILES,TLR9-MyD88 block,SR-BI uptake up,Hep lipid drop,SR-BI DiI inh,TLR4 MyD88 comp,NOD2-RIPK2 inh
Cc1ccc(C)c(NS(=O)(=O)c2ccc(-c3cnc(C4CC4)o3)cc2)c1,2.6,-7.3,?,7.3,.,11.2
COc1ccc(C(=O)Nc2cccc(/C(C)=N/NC(=O)c3ccc([N+](=O)[O-])c(C)c3)c2)cc1OC,5.7,-86.1,2.7,86.1*,-5.9,-6.7
CC1=C(C(=O)OCC(Br)(Br)Br)C(c2cccc([N+](=O)[O-])c2)NC(=O)N1CCCC(=O)O (stereo unspecified),8.0,28.2,.,-28.2,.,-11.8
Cc1ccc(S(=O)(=O)N2CCN(C(=O)c3c(C)nn(-c4ccccc4)c3Cl)CC2)cc1,-3.5,-2.4,.,2.4,-11.2,-10.5
N#Cc1sc2nc(N3CCCCC3)c3c(c2c1N)CCCC3,5.0,-73.9,24.2,73.9*,-10.3,0.2
O=C1/C(=C/c2ccco2)CCc2ccccc21,4.4,21.4,27.7,-21.4,-6.8,-4.7
Cc1ccc(-c2c(C)cc3oc(=O)cc(-c4ccccc4)c3c2C)cc1,-10.0,-77.8,.,77.8*,.,-3.1
O=C(NCc1ccccc1Br)c1cccc2c1C(=O)c1ccc(N3CCC(Cc4ccccc4)CC3)cc1S2(=O)=O,15.3,18.0,.,-18.0,.,8.3
Cc1cccc(/C=C/c2onc(C)c2S(=O)(=O)N2CCC(C(=O)NC(C)C)CC2)c1,-1.7,-31.5,6.0,31.5,.,3.8
COc1ccccc1NC(=O)COn1nnc2ccc(S(=O)(=O)N3CCOCC3)cc21,-11.7,-12.0,3.0,12.0,-1.1,-10.0
CCOc1ccccc1N(CC(=O)Nc1c(C)n(C)n(-c2ccccc2)c1=O)S(=O)(=O)c1ccccc1,4.7,71.5*,-6.1,-71.5,-0.3,2.8
COc1cc2ncnc(NCc3cccc(Cl)c3)c2cc1OC,-16.0,9.2,50.9*,-9.2,0.4,1.8
COc1ccc(NC(=O)c2cc([N+](=O)[O-])ccc2N2CCCCC2)cc1,5.1,-90.2,13.8,90.2*,.,2.0
COc1ccc(OCCCCc2c(C)n[nH]c2C)cc1,9.3,14.1,.,-14.1,.,-17.9
COc1ccc(NCC(=O)Nc2ccc(Br)cc2F)c(OC)c1,-2.2,.,-4.7,.,.,1.0
C[C@@H]1CN([C@@H](C)CO)C(=O)c2c(c3ccccc3n2C)-c2ccccc2CO[C@H]1CN(C)C(=O)[C@H](C)c1ccccc1,6.1,.,.,.,.,-4.8
COC(=O)c1ccc(NC(=O)c2cccc(NC(=O)c3ccccc3)c2)cc1,-4.9,-73.2,8.8,73.2*,.,-1.6
Cc1ccc(OCCn2cc(/C=C(\C#N)C(=O)NCC3CCCO3)c3ccccc32)cc1C (stereo unspecified),4.6,-75.6,-16.1,75.6*,23.5,-3.3
CC1(C)CC(NC(=O)C2CCC(=O)N(C3CC3)C2)CC(C)(C)C1 (stereo unspecified),5.4,10.9,-2.6,-10.9,.,-4.9
CC1(C)CC(NC(=O)c2ccc(Cl)c(S(=O)(=O)N(Cc3ccccc3)c3ccccc3)c2)CC(C)(C)N1,9.1,96.6*,.,-96.6,.,.
CC(C)C(=O)Nc1ccc(C(=O)N/N=C/c2cc(Br)cc(Br)c2O)cc1,1.6,-146.5,17.4,146.5*,3.0,-2.7
Cc1ccc(C(=O)NCC(=O)OCc2cccc(Br)c2)cc1,-0.4,7.6,.,-7.6,.,-1.8
CCCCCCCCCn1c2c(c(=N)c3c1CCC3)CCCC2,.,-12.3,-160.8,12.3,17.4,24.1*
COc1ccc(/C=N/Nc2nc(C)cc(-c3ccccc3)n2)c(OC)c1,-3.4,-73.8,-31.4,73.8*,.,2.9
